Ki and inhibition data for 20 molecules are collected here from ChEMBL document CHEMBL1139453, “Potent inhibitors of the Plasmodium falciparum enzymes plasmepsin I and II devoid of cathepsin D inhibitory activity” (J Med Chem, 2004).

The target of test [1] is Plasmepsin I (Plasmodium falciparum, UniProt P39898). Put plainly: Inhibitory activity against protease plasmepsin-1 (Plm I) of Plasmodium falciparum. The method, boiled down:
(§1)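 Plm II: 3 nM pro-enzyme, pro-sequence cleaved by 40 min room-temperature preincubation; Plm I amount matched to similar activity. Buffer 100 mM sodium acetate pH 4.5, 10% glycerol, 0.01% Tween 20. Inhibitor (up to 1500 nM Plm I, 2500 nM Plm II; 1% DMSO final), then 3 μM FRET substrate; fluorescence over 10 min. Competitive Langmuir IC50 converted to Ki via Michaelis–Menten Km.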

The target in test [2] is T1, Cathepsin D (Homo sapiens, UniProt P07339). Put plainly: Inhibitory activity against human cathepsin D. In outline:
(§2)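 Human liver Cat D, 50 ng/mL pro-form, activated 20 min at 37 °C in 100 mM sodium acetate pH 4.5, 10% glycerol, 0.01% Tween 20. Inhibitor (tested up to 2000 nM, final DMSO 1%) added before 3 μM DABCYL-Glu-Arg-Nle-Phe-Leu-Ser-Phe-Pro-EDANS. Fluorescence rise followed 10 min. IC50 from Langmuir fit assuming competitive inhibition; Ki = IC50/(1+[S]/Km).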

Test [3] concerns the target Plasmepsin II (Plasmodium falciparum, UniProt P46925). Put plainly: Inhibitory activity against protease plasmepsin-2 (Plm II) of Plasmodium falciparum. The method, boiled down:
as §1

The test system of test [4] is Plasmodium falciparum. As to the kind of experiment: In vitro percent inhibition of Plasmodium falciparum 3D7 in human erythrocyte at 5 uM. It counts as functional. The method, boiled down: (§3)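 Synchronous P. falciparum 3D7 early trophozoites (~1% haematocrit, 1% parasitaemia) in human erythrocytes, labelled with [3H]hypoxanthine 10 μCi mL⁻¹; compound added (1–5 μM final, DMSO up to 1% v/v), 30 h at 37 °C in gassed boxes to schizont stage. Filter-harvested, β-counted; radioactivity relative to DMSO-only wells; four independent experiments per concentration.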

Test [5] concerns Plasmodium falciparum. As to the kind of experiment: Percent inhibition for Plasmodium falciparum at 5 uM. In kind it is functional. The method, boiled down: as §3
In test [6] the target is T1, Cathepsin D. As to the kind of experiment: Inhibitory activity against human Cathepsin D; Range. In outline: as §2

Bounds are passed on as bounds.

Sequence of Plasmepsin I (P39898 whole entry): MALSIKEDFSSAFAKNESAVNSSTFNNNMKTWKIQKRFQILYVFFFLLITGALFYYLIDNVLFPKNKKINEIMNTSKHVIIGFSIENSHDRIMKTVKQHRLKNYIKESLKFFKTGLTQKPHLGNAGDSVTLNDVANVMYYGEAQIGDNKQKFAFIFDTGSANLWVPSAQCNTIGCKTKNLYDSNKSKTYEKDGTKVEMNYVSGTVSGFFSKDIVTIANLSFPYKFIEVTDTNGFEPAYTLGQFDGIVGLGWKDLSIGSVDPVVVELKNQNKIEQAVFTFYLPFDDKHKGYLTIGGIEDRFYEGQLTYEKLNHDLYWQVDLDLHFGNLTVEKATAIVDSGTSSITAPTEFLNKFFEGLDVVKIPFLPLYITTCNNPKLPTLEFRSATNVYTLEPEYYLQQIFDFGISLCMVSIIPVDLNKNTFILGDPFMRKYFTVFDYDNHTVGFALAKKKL
Sequence of Plasmepsin II (P46925 whole entry): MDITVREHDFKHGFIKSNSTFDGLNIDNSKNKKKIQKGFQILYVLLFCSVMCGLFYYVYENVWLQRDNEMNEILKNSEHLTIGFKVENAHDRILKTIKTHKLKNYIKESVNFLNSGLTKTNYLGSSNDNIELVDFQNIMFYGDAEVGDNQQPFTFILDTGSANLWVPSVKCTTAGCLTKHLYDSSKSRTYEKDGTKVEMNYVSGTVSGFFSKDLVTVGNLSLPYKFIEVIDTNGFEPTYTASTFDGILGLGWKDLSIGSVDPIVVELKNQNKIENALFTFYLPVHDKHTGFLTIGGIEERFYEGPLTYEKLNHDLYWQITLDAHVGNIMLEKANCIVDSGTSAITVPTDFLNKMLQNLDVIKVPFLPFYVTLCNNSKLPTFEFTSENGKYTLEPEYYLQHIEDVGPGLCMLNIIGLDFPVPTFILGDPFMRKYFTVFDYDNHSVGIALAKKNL
T1 sequence (P07339 65-162 limits assumed): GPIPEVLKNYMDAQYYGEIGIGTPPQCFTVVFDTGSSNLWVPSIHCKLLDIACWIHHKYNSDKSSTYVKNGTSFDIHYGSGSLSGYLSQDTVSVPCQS
T1 sequence (P07339 169-412 limits assumed): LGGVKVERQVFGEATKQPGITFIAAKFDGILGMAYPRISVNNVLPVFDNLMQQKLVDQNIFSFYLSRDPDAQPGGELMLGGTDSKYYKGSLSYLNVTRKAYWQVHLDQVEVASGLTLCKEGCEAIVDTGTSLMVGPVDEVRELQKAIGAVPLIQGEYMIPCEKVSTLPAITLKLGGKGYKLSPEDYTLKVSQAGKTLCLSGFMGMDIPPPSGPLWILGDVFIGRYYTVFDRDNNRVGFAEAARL

By Ki is commonly meant a measure of affinity in units of concentration, obtained from inhibition or displacement. The low end stands for a stronger hold on the target, the high end for a looser hold on the target. As for `O=C(N[C@H]1c2ccccc2C[C@H]1O)[C@H](OCc1ccccc1)[C@H](O)[C@@H](O)[C@@H](OCc1ccccc1)C(=O)N[C@H]1c2ccccc2C[C@H]1O`, the Ki in test [1] was 0.025 µM; in test [2] it was over 2 µM; in test [3], 0.085 µM.

Consider `O=C(N[C@H]1c2ccccc2C[C@H]1O)[C@H](OC/C=C/c1ccc(F)cc1)[C@H](O)[C@@H](O)[C@@H](OC/C=C/c1ccc(F)cc1)C(=O)N[C@H]1c2ccccc2C[C@H]1O`, for which the Ki is 0.0025 µM in test [1], over 2 µM in test [2] and 0.059 µM in test [3].

The inhibition is how much of the control response was suppressed. In the case of `O=C(N[C@H]1c2ccccc2C[C@H]1O)[C@H](OC/C=C/c1ccc2c(c1)OCO2)[C@H](O)[C@@H](O)[C@@H](OC/C=C/c1ccc2c(c1)OCO2)C(=O)N[C@H]1c2ccccc2C[C@H]1O`, the inhibition constant Ki in test [1] is 0.0005 µM; in test [2], over 2 µM; in test [3], 0.014 µM. In test [4], the inhibition at 5 µM was found to be 61%.

For `O=C(N[C@H]1c2ccccc2C[C@H]1O)[C@H](OC/C=C/c1ccsc1)[C@H](O)[C@@H](O)[C@@H](OC/C=C/c1ccsc1)C(=O)N[C@H]1c2ccccc2C[C@H]1O`, the inhibitory constant (Ki) in test [1] is 0.0013 µM; in test [2], over 2 µM; in test [3] it was 0.015 µM.

Turning to `CC(=O)c1ccc(/C=C/CO[C@@H](C(=O)N[C@H]2c3ccccc3C[C@H]2O)[C@H](O)[C@@H](O)[C@@H](OC/C=C/c2ccc(C(C)=O)cc2)C(=O)N[C@H]2c3ccccc3C[C@H]2O)cc1`, the figures for the inhibition constant (Ki) in test [1], in test [2] and in test [3] were 0.0008 µM, over 2 µM and 0.006 µM, respectively. In test [4], the inhibition at 5 µM worked out at 78%.

With `C=CCO[C@@H](C(=O)N[C@H]1c2ccccc2C[C@H]1O)[C@H](O)[C@@H](O)[C@@H](OCC=C)C(=O)N[C@H]1c2ccccc2C[C@H]1O`, the Ki was 0.163 µM in test [1], over 2 µM in test [2] and 0.096 µM in test [3]. This molecule registered an inhibition at 5 µM in test [4] of 0%.

With `COc1ncc(/C=C/CO[C@@H](C(=O)N[C@H]2c3ccccc3C[C@H]2O)[C@H](O)[C@@H](O)[C@@H](OC/C=C/c2cnc(OC)nc2OC)C(=O)N[C@H]2c3ccccc3C[C@H]2O)c(OC)n1`, the Ki was 0.0084 µM in test [1], over 2 µM in test [2] and 0.013 µM in test [3]. The molecule further gave an inhibition at 5 µM in test [4] of 2%.

Take `O=C(N[C@H]1c2ccccc2C[C@H]1O)[C@H](OC/C=C/C#Cc1ccccc1)[C@H](O)[C@@H](O)[C@@H](OC/C=C/C#Cc1ccccc1)C(=O)N[C@H]1c2ccccc2C[C@H]1O`: the Ki was 0.0072 µM in test [1], over 2 µM in test [2] and 0.041 µM in test [3].

In test [3], `C=CCO[C@@H](C(=O)N[C@H](C(=O)NC)C(C)C)[C@H](O)[C@@H](O)[C@@H](OCC=C)C(=O)N[C@H](C(=O)NC)C(C)C` registered a Ki of 4.1 µM.

For `O=C(N[C@H]1c2ccccc2C[C@H]1O)[C@H](OC/C=C/C=C/c1ccccc1)[C@H](O)[C@@H](O)[C@@H](OC/C=C/C=C/c1ccccc1)C(=O)N[C@H]1c2ccccc2C[C@H]1O`, the Ki in test [1] is 0.0044 µM; in test [2], over 2 µM; in test [3] it was 0.015 µM.

For the molecule `CNC(=O)[C@@H](NC(=O)[C@H](OCc1ccccc1)[C@H](O)[C@@H](O)[C@@H](OCc1ccccc1)C(=O)N[C@H](C(=O)NC)C(C)C)C(C)C`, in test [3], the affinity corresponds to a Ki of 3.8 µM.

Turning to `Cc1ccc(/C=C/CO[C@@H](C(=O)N[C@H]2c3ccccc3C[C@H]2O)[C@H](O)[C@@H](O)[C@@H](OC/C=C/c2ccc(C)cc2)C(=O)N[C@H]2c3ccccc3C[C@H]2O)cc1`, the Ki in test [1] is 0.0058 µM; in test [2], over 2 µM; in test [3], 0.129 µM.

Take `Cc1noc(C)c1/C=C/CO[C@@H](C(=O)N[C@H]1c2ccccc2C[C@H]1O)[C@H](O)[C@@H](O)[C@@H](OC/C=C/c1c(C)noc1C)C(=O)N[C@H]1c2ccccc2C[C@H]1O`: the Ki is 0.023 µM in test [1], over 2 µM in test [2] and 0.181 µM in test [3].

Turning to `O=C(N[C@H]1c2ccccc2C[C@H]1O)[C@H](OC/C=C/Br)[C@H](O)[C@@H](O)[C@@H](OC/C=C/Br)C(=O)N[C@H]1c2ccccc2C[C@H]1O`, the Ki in test [1] is 0.027 µM; in test [2], over 2 µM; in test [3], 0.047 µM.

On to `C[Si](C)(C)C#C/C=C/CO[C@@H](C(=O)N[C@H]1c2ccccc2C[C@H]1O)[C@H](O)[C@@H](O)[C@@H](OC/C=C/C#C[Si](C)(C)C)C(=O)N[C@H]1c2ccccc2C[C@H]1O`, for which the values for the Ki in test [1], in test [2] and in test [3] were 0.037 µM, over 2 µM and 0.13 µM, respectively.

With `O=C(N[C@H]1c2ccccc2C[C@H]1O)[C@H](OC/C=C/c1ccccc1)[C@H](O)[C@@H](O)[C@@H](OC/C=C/c1ccccc1)C(=O)N[C@H]1c2ccccc2C[C@H]1O`, the inhibition constant Ki in test [1] was 0.0014 µM; in test [2], over 2 µM; in test [3] it was 0.029 µM.

In the case of `CC(C)[C@H](NC(=O)CCc1c[nH]c2ccccc12)C(=O)N[C@@H](Cc1ccccc1)[C@@H](O)CN[C@@H](Cc1ccc(-c2ccccc2)cc1)C(N)=O`, the inhibition constant (Ki) was 0.0026 µM in test [1], 0.03 µM in test [2] and 0.011 µM in test [3]. Also, 5 µM produced 56% inhibition in test [5].

Turning to `C#C/C=C/CO[C@@H](C(=O)N[C@H]1c2ccccc2C[C@H]1O)[C@H](O)[C@@H](O)[C@@H](OC/C=C/C#C)C(=O)N[C@H]1c2ccccc2C[C@H]1O`, the values for the Ki in test [1], in test [2] and in test [3] were 0.032 µM, over 2 µM and 0.037 µM, respectively.

Turning to `C=CCO[C@@H](CN[C@H]1c2ccccc2C[C@H]1O)[C@H](O)[C@@H](O)[C@@H](OCC=C)C(=O)N[C@H]1c2ccccc2C[C@H]1O`, the inhibition constant (Ki) in test [1] is over 1.5 µM; in test [6], over 2 µM; in test [3] it was over 2.5 µM. In addition, at 5 µM the inhibition in test [4] was 50%.

For the molecule `COC(=O)/C=C/C=C/CO[C@@H](C(=O)N[C@H]1c2ccccc2C[C@H]1O)[C@H](O)[C@@H](O)[C@@H](OC/C=C/C=C/C(=O)OC)C(=O)N[C@H]1c2ccccc2C[C@H]1O`, the Ki is 0.0037 µM in test [1], over 2 µM in test [2] and 0.0089 µM in test [3]. The inhibition at 5 µM in test [4] was found to be 51%.
